From PubChem BioAssay
An excerpt weighted towards active compounds, which were near 4.1% of everything screened.
KCNQ1 block: blocks the human KCNQ1 potassium channel; AID 2642; 310,000 compounds, 1.3% hits; P51787; CHO-K1 KCNQ1, FluxOR thallium flux fluorescence; stronger effect = higher value; B-score at 10 µM;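 active means compounds whose thallium flux B-score, printed positive for inhibition, exceeds three library SD while starting fluorescence stays within three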;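 further: channel opened by potassium depolarization with thallium stimulus after 20 min compound exposure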
Target sequence (P51787 whole entry, looked up): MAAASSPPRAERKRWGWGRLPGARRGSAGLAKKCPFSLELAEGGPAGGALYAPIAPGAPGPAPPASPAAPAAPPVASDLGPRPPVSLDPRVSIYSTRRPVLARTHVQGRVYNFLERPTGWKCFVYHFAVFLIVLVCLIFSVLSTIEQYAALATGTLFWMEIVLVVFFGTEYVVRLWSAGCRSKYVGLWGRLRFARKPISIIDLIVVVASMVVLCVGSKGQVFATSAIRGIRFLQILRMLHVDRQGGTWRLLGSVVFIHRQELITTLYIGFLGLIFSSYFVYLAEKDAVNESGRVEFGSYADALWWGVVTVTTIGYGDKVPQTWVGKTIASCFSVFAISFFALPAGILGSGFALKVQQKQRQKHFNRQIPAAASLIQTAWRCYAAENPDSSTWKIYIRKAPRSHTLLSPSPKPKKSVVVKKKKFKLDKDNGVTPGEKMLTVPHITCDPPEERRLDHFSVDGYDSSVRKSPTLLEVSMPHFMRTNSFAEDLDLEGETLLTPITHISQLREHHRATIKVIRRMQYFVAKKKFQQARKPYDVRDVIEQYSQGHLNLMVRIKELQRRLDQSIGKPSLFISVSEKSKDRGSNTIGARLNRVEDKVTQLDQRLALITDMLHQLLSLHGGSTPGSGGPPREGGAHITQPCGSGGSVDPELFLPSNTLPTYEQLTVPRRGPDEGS
KCNK3 block: human KCNK3 channel inhibition, primary screen. O14649. CHO-KCNK3 thallium flux, FluxOR fluorescence; stronger effect = lower value. AID 602410. B-score at 10 µM. 340,000 compounds, 0.84% hits;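 active means B-score under library mean minus 4 SD, starting fluorescence ratio at most library mean plus 5 SD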;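 further: more negative B-score means stronger inhibition of thallium flux through KCNK3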
KCNQ1 pot: human KCNQ1 channel potentiation or activation; B-score at 10 µM; 310,000 compounds, 0.35% hits; CHO-K1 KCNQ1, thallium flux FluxOR fluorescence; stronger effect = higher value;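 active means fluorescence ratio B-score, a plate-corrected score, at least three library SD, with initial intensity B-score within 5 SD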
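Assay system: CHO-K1 cells stably expressing KCNQ1. Medium: assay buffer for compound exposure, DMSO matched across wells. Timing: 37 °C overnight plating, 90-min dark dye load, 20-min compound pretreatment. Signal: kinetic FluxOR fluorescence, 10 s baseline plus 110 s post-stimulus.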
hERG rescue: hERG (human) protection from proarrhythmic block; AID 1511; CHO-hERG, FluxOR thallium flux, dofetilide IC70 present; 310,000 compounds, 0.51% hits; activation (rescue from dofetilide block), less the hit threshold, % at 10 µM;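 active means activation above the mean of controls blocked by dofetilide plus 5 SD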;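 further: thallium influx through hERG after potassium depolarization seen as dye fluorescence rise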
KCC2 mod: KCC2 (human) Cl- transport modulation; 190,000 compounds, 2.2% hits; Q9H2X9; KCC2 cells, thallium flux FluoZin-2 fluorescence; B-score of Tl+ flux slope (higher = more flux/activation; lower = inhibition) at 10 µM; AID 1456;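 active means thallium flux slope and its plate-corrected score both differing from the plate sample mean at a set confidence after two filtering rounds, in either direction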;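 further: slope of fluorescence scaled to starting intensity during 10 to 20 s after thallium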
KCNK9 block: blocks the human KCNK9 two-pore domain potassium channel | Q9NPC2 | HEK293 KCNK9, FluxOR thallium flux fluorescence; stronger effect = lower value | B-score at 10 µM | 310,000 compounds, 1.2% hits;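 active means ratio B-score over 3 SD below the library mean, with starting fluorescence within 5 SD of its mean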;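 further: negative B-score means less thallium flux so channel inhibition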
Each line names hits and unclear results; the compound was inactive in the other large screens.

CCC(=O)NC(=S)Nc1ccc(NC(=O)c2ccc([N+](=O)[O-])cc2Cl)cc1	none
CCN(CC)S(=O)(=O)c1ccc(N2CCOCC2)c(NC(=O)c2ccc3c(c2)OCCO3)c1	none (no result: KCC2 mod)
O=C(C[C@@H]1C/C=C/CC[C@@H](Cc2ccc(F)cc2)C(=O)O[C@H](c2ccccc2)CNC1=O)NCCO	none (no result: KCNQ1 block, KCNQ1 pot, hERG rescue, KCC2 mod, KCNK9 block)
O=S(=O)(c1ccccc1)c1cnc(-c2ccccc2)nc1N1CCCC1	none
O=S(=O)(c1ccc(F)cc1)N1CCN(CC2CC3C=CC2C3)CC1 (stereo not given)	none (no result: KCC2 mod)
CCCS(=O)(=O)Nc1ccc(Nc2c3ccccc3nc3ccccc23)c(OC)c1	none (no result: KCNQ1 block, KCNQ1 pot, hERG rescue, KCC2 mod, KCNK9 block)
COc1ccc2c(-c3ccccc3)cc(=O)[nH]c2c1	none
Cc1ccc(NC(=O)C2CCN(c3ncnc4sc(C)c(C)c34)CC2)cc1S(=O)(=O)N(C)C	none (no result: KCC2 mod)
O=C(NCCCl)Nc1ccc(Cl)c([N+](=O)[O-])c1	KCNQ1 block 10
CC(=O)N/C(=N/c1nc(C)cc(C)n1)Nc1cccc(C)c1C	none (no result: KCC2 mod)
CCOC(=O)Nc1ccc2c(c1)Nc1ccccc1S2	KCNK9 block -6.61 (no result: KCC2 mod)
COC(=O)c1ccccc1NC(=O)CSc1nc(C)cc(C)n1	none
Nc1ccc(CSc2ccccc2)cc1	none (no result: KCNQ1 block, KCNQ1 pot, hERG rescue, KCC2 mod, KCNK9 block)
Cc1sc2nc(SCC(=O)c3cc(C)n(CC4CCCO4)c3C)n(C(C)C)c(=O)c2c1C (stereo not given)	KCNK3 block -8.8 (no result: KCC2 mod)
CCN(CC)P(=O)(Nc1ccc(C)cc1Br)c1ccc(N(C)C)cc1NC(=O)c1ccco1 (stereo not given)	KCNQ1 block 7
CCCc1cc(-c2nc(N)ncc2-c2ccc3c(c2)OCCCO3)c(O)cc1OC	KCNQ1 block 7
S=C(NCCC(c1ccccc1)c1ccccc1)Nc1cccc(Cl)c1	KCNQ1 block 9
Cc1cc(Br)cc(/C=N/NC(=O)c2ccc3c(c2)OCO3)c1O	KCNQ1 block 8 (no result: KCC2 mod)
COc1ccccc1C(=O)NCC(=O)N/N=C/c1cc(Br)ccc1OCc1ccccc1	KCNK9 block -7.6
Cn1cccc1CC(=O)N/N=C/c1ccc(Cl)c([N+](=O)[O-])c1	none
Cc1c(C(=O)N(Cc2ccco2)Cc2cccs2)oc2ccccc12	none (no result: KCNQ1 block, KCNQ1 pot, hERG rescue, KCC2 mod, KCNK9 block)
CN(C)CCCOC(=O)c1ccc(Cl)cc1	hERG rescue 4.8
COC(=O)c1cn(NC(=O)CC2CCCCC2)c(=O)c2ccccc12	none
O=C(CSc1ccc(S(=O)(=O)N2CCCCC2)cn1)Nc1ccccc1Br	none (no result: KCNQ1 block, KCNQ1 pot, hERG rescue, KCC2 mod, KCNK9 block)
CC(=O)Oc1ccc(C(=O)Cc2ccc3ccccc3n2)c(O)c1C	none
CCC(=O)N1c2ccc(C)cc2C2=NNC(=S)NC21O (stereo not given)	KCC2 mod 5.4
Cc1cc(OCc2cc(C(=O)N(C)Cc3nonc3C)no2)cc(C)c1Cl	none (no result: KCC2 mod)
Cc1cc(Nc2ccccc2)nc(NCc2ccccc2)n1	none
CC(=O)c1ccc(OCC(O)COc2ccc(C(C)=O)cc2)cc1	hERG rescue 4.9
COc1ccccc1C=NNC(=O)c1ccccc1OCCOc1ccccc1	KCNK3 block -10 (no result: KCNQ1 block, KCNQ1 pot, hERG rescue, KCC2 mod, KCNK9 block)
CCOC(=O)C1CCCN(S(=O)(=O)c2c(C(=O)N3CCCCC3)c(C)n(C)c2C)C1 (stereo not given)	none (no result: KCC2 mod)
COc1cccc2sc3cc(NCc4ccc(C)o4)ccc3c(=O)c12	none (no result: KCNQ1 block, KCNQ1 pot, hERG rescue, KCC2 mod, KCNK9 block)
Nn1c(SC/C=C/c2ccccc2)nnc1-c1ccncc1	none
Clc1ccccc1-c1nnc2sc(CCc3ccccc3)nn12	KCC2 mod -3.4
C=C(C)C(=O)OCC(O)COc1ccc(C(C)(C)c2ccc(OCC(O)COC(=O)C(=C)C)cc2)cc1 (stereo not given)	KCNQ1 block 9, KCNK3 block -12 (no result: KCC2 mod)
COC(=O)C1=C(C)N=c2s/c(=C/c3ccoc3)c(=O)n2C1c1ccccc1 (stereo not given)	KCNQ1 block 9
C/C(=N\NS(=O)(=O)c1ccc(C(C)(C)C)cc1)c1ccccc1	KCNQ1 block 6 (no result: KCC2 mod)
CC(NC(=S)NC1CCCCC1)c1ccccc1 (stereo not given)	none (no result: KCC2 mod)
O=C(CCSc1nnc(-c2ccco2)o1)N1CCOCC1	hERG rescue 5.7
CC(C)C(NC(=O)c1ccccc1)C(=O)OCc1cc([N+](=O)[O-])cc2c1OCOC2 (stereo not given)	none
Cc1ccc(C)c(NC(=S)NNC(=O)c2csc3c2CCCC3)c1	KCNQ1 pot 11, KCC2 mod 79
COCc1ccc(CN2CCC(C(=O)Nc3cccc(-c4cccc(Cl)c4)c3)CC2)o1	KCNQ1 block 8 (no result: KCC2 mod)
O=C(Nc1cc([N+](=O)[O-])ccc1N1CCOCC1)c1ccco1	hERG rescue 13.5
CCCc1cc2c(-c3ccccc3)cc(=O)oc2cc1OCc1ccc(C(=O)O)o1	KCNQ1 pot 9
CN(CC(=O)NCc1cccc(F)c1)C(=O)c1ccco1	hERG rescue 6.5
Cc1ccc(Oc2ccccc2/C=C2\SC(=O)N(C)C2=O)cc1	KCNQ1 block 6 (no result: KCC2 mod)
CCC1CCCCN1Cc1ccc(OC)c(C)c1C (stereo not given)	hERG rescue 5.3 (no result: KCC2 mod)
Cc1nc(SCc2nc3cc(Cl)c(F)cc3[nH]2)c2oc3ccccc3c2n1	none (no result: KCNQ1 block, KCNQ1 pot, hERG rescue, KCC2 mod, KCNK9 block)
O=S(=O)(O)c1cccc2c(N=Nc3ccc(O)c4ncccc34)cccc12	none (no result: KCC2 mod)
COc1ccc(/C=C/C(=O)OCC(=O)NC2CC2)c(OC)c1	none (no result: KCNQ1 block, KCNQ1 pot, hERG rescue, KCC2 mod, KCNK9 block)
COCCCn1c(SCC(=O)NC2CCCC2)nnc1-c1cccs1	none (no result: KCC2 mod)
CN(C)c1oc(-c2ccccc2[N+](=O)[O-])nc1C#N	hERG rescue 4.7
O=C1OC(c2cccs2)=N/C1=C/c1ccc(-c2cccc(C(=O)O)c2)o1	none (no result: KCNQ1 block, KCNQ1 pot, hERG rescue, KCNK9 block)
COc1ccc(-n2nc(C(=O)NCC(=O)N3CC(C)CC(C)C3)c3ccccc3c2=O)cc1OC (stereo not given)	none (no result: KCC2 mod)
O=C(/C=C\c1cn(-c2ccccc2)nc1-c1ccccc1)Nc1nccs1	KCNK9 block -7.96
CCN(CC(=O)Nc1c(F)cccc1F)C(=O)C1CC1	none (no result: KCNQ1 block, KCNQ1 pot, hERG rescue, KCC2 mod, KCNK9 block)
O=C(N/N=C/C(Br)=C/c1ccccc1)c1ccccc1[N+](=O)[O-]	KCNK9 block -6.9 (no result: KCC2 mod)
Cc1[nH]c(-c2ccccn2)nc(=S)c1Cl	KCNQ1 pot 41, hERG rescue 52, KCC2 mod 63
CCNC(=S)Nc1nc2c(cc1C(=O)OCC)CCCC2	KCC2 mod 40.6
CCN1CC(C)(C)N(C(=O)c2ccccc2)CC1(C)C	none (no result: KCNQ1 block, KCNQ1 pot, hERG rescue, KCC2 mod, KCNK9 block)
Cc1cccc2cc3c(N)c(C(=O)Nc4ccc(N5CCOCC5)cc4)sc3nc12	KCNK3 block -11 (no result: KCC2 mod)
OCC[C@H]1C[C@@H](O)[C@H](O)[C@@]2(CCc3ccccc3O2)O1	none (no result: KCNQ1 block, KCNQ1 pot, hERG rescue, KCC2 mod, KCNK9 block)
